The values below come from ChEMBL document CHEMBL4725371, “A Novel Redox Modulator Induces a GPX4-Mediated Cell Death That Is Dependent on Iron and Reactive Oxygen Species” (J Med Chem, 2020).

A short description of series [1]: Drug level in mouse plasma treated with QD394 at 500 uM measured after 0.5 hrs by LC-MS/MS analysis.
Series [2] deals with PANC-1. Description: Cytotoxicity against human PANC-1 cells measured after 72 hrs by MTT assay. It counts as functional, cell-based. As to conditions: PANC-1, 72 h. In a few lines: (§1)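 Cells were kept in RPMI 1640 with 10% FBS at 37 °C, 5% CO₂, under 35 passages. Cells were seeded, attached overnight and treated with compound or DMSO for 72 h. MTT was added at 0.3 mg/mL for 3 h, then dissolved in DMSO and read as absorbance at 570 nm. IC50 was fitted from the curve. Values are mean ± sd of three independent experiments.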
On the technique in general: Tetrazolium assays rely on reduction of a dye to a coloured formazan, in cell work by metabolically active cells.

Series [3] deals with MIA PaCa-2. Description: Cytotoxicity against human MIA PaCa-2 cells measured after 72 hrs by MTT assay. It is filed as functional, cell-based. The settings on record: MIA PaCa-2, 72 h. In a few lines:
as §1

The test system of the next series is BXPC-3. Put plainly: Cytotoxicity against human BXPC-3 cells measured after 72 hrs by MTT assay. The settings on record: BXPC-3, 72 h. It counts as functional, cell-based. In a few lines:
as §1

The test system of series [4] is MIA PaCa-2. Description: Inhibition glutathione synthesis in human MIA PaCa-2 cells at 1 to 2 uM measured after 2 to 4 hrs by GSH/GSSG-glo assay. It counts as functional, cell-based. As to conditions: dose microM 1-2, time hrs 2-4. In a few lines: (§2)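 GSH/GSSG-Glo luminescent assay: 15,000–20,000 MIA PaCa-2 cells per well, attached overnight, treated 2 h and 4 h. Cells were lysed with total or oxidized glutathione reagent, then luciferin generation (30 min, room temperature) and detection reagents added. Luminescence was read after 15 min. Ratio was computed from net RLU as (total − GSSG)/(GSSG/2).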

The subject of series [5] is MIA PaCa-2. Put plainly: Induction of ferroptosis in human MIA PaCa-2 cells assessed as increase in lipid peroxidation at 100 uM measured after 24 hrs by C11-BODIPY dye based fluorescence assay. It counts as functional, cell-based. The procedure, abridged:
(§3)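 MIA PaCa-2 cells (RPMI 1640, 10% FBS, 37 °C, 5% CO2) exposed to compound for the set time, then 10 μM C11-BODIPY added for 30 min at 37 °C. After two DPBS washes, read in HBSS at 581/591 nm (reduced dye) and 488/510 nm (oxidized dye); emission ratio calculated, unpaired Student's t-test.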

For series [6], the system named is MIA PaCa-2. Put plainly: Induction of reactive oxygen species in human MIA PaCa-2 cells at 200 uM measured after 30 mins in presence of N-acetylcysteine by CM-H2DCFDA dye based fluorescence assay. It counts as functional, cell-based. In a few lines:
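MIA PaCa-2 cells seeded at 1.8 × 10⁴/well, attached overnight, then loaded with 10 μM CM-H2DCFDA in HBSS for 40 min at 37 °C. Washed twice with warm DPBS; compounds added in HBSS. N-acetylcysteine used at 3 mM. Fluorescence read at Ex 483 / Em 530 nm, with the 30 min point taken. Unpaired t-test.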

In series [7] the test system is MIA PaCa-2. Description: Induction of ferroptosis in human MIA PaCa-2 cells assessed as increase in lipid peroxidation at 0.5 uM measured after 24 hrs by C11-BODIPY dye based fluorescence assay. It counts as functional, cell-based. The procedure, abridged:
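MIA PaCa-2 cells were treated for the set time, then given 10 μM C11-BODIPY for 30 min at 37 °C and washed. Fluorescence was read at 581/591 nm (reduced dye) and 488/510 nm (oxidized dye). The intensity ratio was compared by unpaired t-test.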

Series [8] relates to MIA PaCa-2. Description: Induction of reactive oxygen species in human MIA PaCa-2 cells assessed as reduction in GSH to GSSG ratio at 1 to 2 uM measured after 2 to 4 hrs by GSH/GSSG-glo assay. It is filed as functional, cell-based. As to conditions: dose microM 1-2, time hrs 2-4. In a few lines: as §2
In series [9] the test system is MIA PaCa-2. Put plainly: Down regulation of PNPT1 expression in human MIA PaCa-2 cells at 3 times IC50 measured after 4 hrs in presence of NAC by proteomics analysis. It is filed as functional, cell-based.
The subject of series [10] is MIA PaCa-2. Description: Down regulation of PNPT1 expression in human MIA PaCa-2 cells at 3 times IC50 measured after 4 hrs in presence of NQO1 inhibitor dicoumarol by proteomics analysis. It counts as functional, cell-based.
For series [11], the system named is PANC-1. Put plainly: Down regulation of PNPT1 expression in human PANC-1 cells at 3 times IC50 measured after 1 to 24 hrs by proteomics analysis. The settings on record: time hrs 1-24. It is filed as functional, cell-based.
Series [12] deals with MIA PaCa-2. Put plainly: Inhibition of colony formation in human MIA PaCa-2 cells at 0.6 uM measured after 7 to 9 days in presence of necroptosis inhibitor necrostatin-1 by crystal violet staining based assay. It counts as functional, cell-based. The settings on record: time day 7-9. In a few lines:
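Cells seeded overnight in 96-well plates at 300 cells/well (MIA PaCa-2) or 600 cells/well (BxPC-3), in RPMI 1640 with 10% FBS. Inhibitor added 1 h before compound, then continuous exposure for 7–9 days until control wells were 80–90% confluent. Stained with 0.05% crystal violet for 30 min, imaged after overnight drying and quantified.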

The test system of series [13] is MIA PaCa-2. Put plainly: Down regulation of LRPPRC expression in human MIA PaCa-2 cells at 3 times IC50 measured after 4 hrs in presence of NAC by proteomics analysis. It is filed as functional, cell-based.
Series [14] concerns MIA PaCa-2. Description: Down regulation of PNPT1 expression in human MIA PaCa-2 cells at 3 times IC50 measured after 4 hrs by proteomics analysis. It is filed as functional, cell-based.
Series [15] relates to MIA PaCa-2. Description: Down regulation of LRPPRC expression in human MIA PaCa-2 cells at 3 times IC50 measured after 4 hrs in presence of NQO1 inhibitor dicoumarol by proteomics analysis. It is filed as functional, cell-based.
The subject of series [16] is MIA PaCa-2. Description: Down regulation of LRPPRC expression in human MIA PaCa-2 cells at 3 times IC50 measured after 4 hrs by proteomics analysis. It counts as functional, cell-based.
Series [17] deals with PANC-1. Put plainly: Down regulation of LRPPRC expression in human PANC-1 cells at 3 times IC50 measured after 1 to 24 hrs by proteomics analysis. It is filed as functional, cell-based. As to conditions: time hrs 1-24.
Series [18] concerns MIA PaCa-2. Put plainly: Induction of ferroptosis in human MIA PaCa-2 cells assessed as increase in lipid peroxidation at 20 to 40 uM measured after 24 hrs by C11-BODIPY dye based fluorescence assay. It is filed as functional, cell-based. As to conditions: dose microM 20-40, time 24.0 hrs. The procedure, abridged:
as §3

Structures are written as SMILES. pIC50: −log10 of the molar value. The source made the active and inactive calls. The calls are words filed in the database; no cut-off is given here.

On to `CN1CCN(c2ccc(NC3=CC(=O)c4ncncc4C3=O)cc2)C(O)C1` (stereo unspecified), for which the Drug uptake entry in series [1] is given as “Active”.

In general, pIC50 refers to the negative decadic logarithm of the IC50, by convention in mol/L. Consider `O=C1C(Nc2cccc(-c3ccccc3)c2)=CC(=O)c2ncncc21`, for which the negative-log IC50 (pIC50) in the series on PANC-1 [2] was 5.64; with MIA PaCa-2 [3], 5.62; with BXPC-3 it was 5.29.

Turning to `CCc1ccc(-c2ccc(NC3=CC(=O)c4ncncc4C3=O)cc2)cc1`, the negative logarithm of the IC50 (pIC50) in the series with PANC-1 [2] was 5.64; in the series with MIA PaCa-2 [3], 5.82; with BXPC-3, 5.80.

Take `CN1CCN(c2ccc(NC3=C(SCC(N)C(=O)O)C(=O)c4ncncc4C3=O)cc2)CC1` (stereo unspecified): the Drug uptake result in series [1] was “Active”.

`CCCCS(=N)(=O)CCC(N)C(=O)O` (stereo unspecified): the inhibition entry with MIA PaCa-2 [4] is “Active”.

Regarding `O=C1C(Nc2ccc(-c3ccc(Cl)cc3)cc2)=CC(=O)c2ncncc21`, the values for the negative logarithm of the IC50 (pIC50) with PANC-1 [2], with MIA PaCa-2 [3] and in the series on BXPC-3 were 5.36, 5.01 and 5.00, respectively.

As for `O=C1C(Nc2ccc(C3CCCCC3)cc2)=CC(=O)c2ncncc21`, the pIC50 is 6.05 in the series on PANC-1 [2], 5.92 in the series on MIA PaCa-2 [3] and 6.30 in the series with BXPC-3.

For the compound `O=C1C(Nc2ccc(N3CCOCC3)cc2)=CC(=O)c2ncncc21`, the pIC50 in the series with PANC-1 [2] was 6.10; in the series with MIA PaCa-2 [3] it was 5.82; with BXPC-3, 5.64.

`O=C1C(Nc2ccc(-c3ccccn3)cc2)=CC(=O)c2ncncc21`: the pIC50 in the series with PANC-1 [2] was 6.10; with MIA PaCa-2 [3] it was 5.70; with BXPC-3, 5.57.

As to `CN1C(O)CN(c2ccc(NC3=CC(=O)c4ncncc4C3=O)cc2)CC1O` (stereo unspecified), the Drug uptake entry in [1] is recorded as “Active”.

With `CN1CCN(c2ccc(NC3C(=O)c4cncnc4C(=O)C3O)cc2)CC1` (stereo unspecified), in [1], the Drug uptake entry is on record as “Active”.

In the case of `O=C1C(Nc2ccc(-c3cc(Cl)cc(Cl)c3)cc2)=CC(=O)c2ncncc21`, the values for the negative-log IC50 (pIC50) in the series on PANC-1 [2], in the series with MIA PaCa-2 [3] and in the series with BXPC-3 were 5.72, 5.51 and 5.48, respectively.

For `O=C1C(Nc2cccc3c2Cc2ccccc2-3)=CC(=O)c2ncncc21`, the figures for the pIC50 in the series on PANC-1 [2], with MIA PaCa-2 [3] and with BXPC-3 were 5.33, 5.51 and 5.35, respectively.

Regarding `CC(C)(C)OO`, in the series with MIA PaCa-2 [5], the outcome was Active. Also, the result in the series on MIA PaCa-2 [6] was inactive.

For `O=C1C(Nc2ccc3c(c2)Cc2ccccc2-3)=CC(=O)c2ncncc21`, the pIC50 was 5.80 in the series on PANC-1 [2], 5.66 in the series with MIA PaCa-2 [3] and 5.59 in the series on BXPC-3.

For the compound `O=C1C(Nc2ccc(N3CCCCC3)cc2)=CC(=O)c2ncncc21`, the results for the negative-log IC50 (pIC50) in the series with PANC-1 [2], in the series with MIA PaCa-2 [3] and in the series with BXPC-3 were 5.85, 5.62 and 5.60, respectively.

In the case of `COC(=O)c1ccc([C@H]2c3[nH]c4ccccc4c3C[C@H](C(=O)OC)N2C(=O)CCl)cc1`, the result with MIA PaCa-2 [7] was Active.

Regarding `CC(=O)c1cc2c(o1)C(=O)c1ccccc1C2=O`, the result with MIA PaCa-2 [8], in the series on MIA PaCa-2 [9], in the series on MIA PaCa-2 [13], in the series with MIA PaCa-2 [14] and in the series with MIA PaCa-2 [16] was Active. In addition, the result with MIA PaCa-2 [10], in the series on PANC-1 [11], in the series on MIA PaCa-2 [15] and with PANC-1 [17] was inactive. In the series on MIA PaCa-2 [12], the inhibition result was “inactive”. For the same compound, the inhibition result in the series with MIA PaCa-2 [4] is “Active”.

Regarding `COc1c(Nc2ccc(N3CCN(C)CC3)cc2)cc(OC)c2ncncc12`, in series [1], the Drug uptake entry was “Active”.

For the compound `CCOc1ccccc1-n1c(C(C)N2CCN(C(=O)COc3ccc(Cl)cc3)CC2)nc2ccccc2c1=O` (stereo unspecified), the result with MIA PaCa-2 [18] was Active.
